# ZTA counter: blocks Epstein-Barr virus ZTA, an EBNA-1 counter-screen; actives 0.15% (n = 320,000); inhibition, % at 11 µM; ZTA-DNA binding, fluorescence polarization; P03206; in the data active = inhibition above about 33%
# EBNA-1 inhibitor: blocks EBNA-1 binding to DNA | actives 0.34% (n = 300,000) | inhibition, % at 14.8 µM | AID 1950 | EBNA-1 DNA binding, fluorescence polarization; in the data active = inhibition above about 28%
# Apaf1 inhib: inhibitors of human Apaf-1 apoptosome; reconstituted apoptosome caspase-3 activity, DEVD-Rh110 fluorescence; inhibition, % at 20 µM; actives 0.71% (n = 330,000); AID 489030; active = inhibition of at least 40% at 20 µM;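 also: plate controls were DMSO wells for no effect and DEVD-CHO caspase inhibitor wells for full effect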
#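 Material: cell-free apoptosome with Apaf-1, procaspase-3 and caspase-9; Buffer or medium: Hepes pH 7.5 with detergent and BSA; Reagent: cytochrome c trigger plus (Z-DEVD)2-Rh110 caspase-3 substrate; Times: compound with Apaf-1, dATP, procaspase-3 30 min, then 50 min reaction, room temperature; Technique: Rh110 fluorescence intensity.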
# procasp7 counter: counter-screen: procaspase-7 (human) activation. actives 0.093% (n = 330,000). recombinant procaspase-7, Ac-DEVD-pNA absorbance 405 nm; D23A/D198A/D206A triple mutant, cannot self-cleave; scale: DMSO 0, 5 µM enzyme 100. AID 463210. P55210. activation, % at 8.5 µM;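 active = percent activation above the screen-wide mean plus 3 SD, cut at about 25% in these data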
#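 System: Procaspase-7 triple mutant (PC-7 D3A); measure: % activation from two-timepoint absorbance difference, scaled to controls; times: 1 h compound preincubation, 2 h substrate cleavage, 25 °C; also added: Ac-DEVD-pNA substrate, 400 µM as added; measured by: Epi-absorbance of released pNA at 405 nm, two timepoints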
# proCasp3 act: procaspase-3 (human) activation | recombinant procaspase-3 D3A, Ac-DEVD-pNA absorbance 405 nm | actives 0.11% (n = 330,000) | P42574 | activation, % at 8.5 µM;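 active = activation above the mean of all tested compounds plus 3 SD, cut at about 21% in these data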;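 also: 0% = DMSO alone and 100% = DMSO wells spiked with extra 5 µM PC-3 D3A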
#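 Test system: Procaspase-3 D3A mutant; medium: Zinc-free HEPES/NaCl buffer with 0.01% Triton X-100 at pH 7.4; reagent: DEVD-pNA substrate; doses: one concentration, 8.5 µM nominal, 0.8% DMSO; times: 1 h preincubation plus 2 h reaction at 25 °C; signal: Epi-absorbance at 405 nm of released p-nitroaniline, 0 and 120 min; replicates: singlicate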
# GSTO1 counter: blocks human GSTO1 in RBBP9 counter-screen; recombinant GSTO1, activity-based probe fluorescence polarization; inhibition, % at 5.96 µM; actives 1.1% (n = 300,000); AID 1974; P78417;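 active = inhibition above the campaign mean inhibition plus 3 SD, cut at about 35% in these data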;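 also: 0% = GSTO1-1 with DMSO and 100% = wells lacking GSTO1-1 enzyme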
# GSTO1 inh conf: confirmation of human GSTO1 inhibitors. inhibition, % at 5.96 µM. shares compounds with GSTO1 counter. AID 2176. recombinant GSTO1, probe fluorescence polarization. actives 54% (n = 2,400);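 active = inhibition above the primary screen's cutoff, its mean inhibition plus 3 SD, cut at about 35% in these data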;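 also: loss of polarization as inhibitors block binding of rhodamine sulfonate ester activity probe; 0% = GSTO1 with DMSO and 100% = wells lacking GSTO1 enzyme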
# GSTO1 ABPP inh: blocks recombinant human glutathione S-transferase omega 1. shares compounds with GSTO1 counter. recombinant GSTO1, gel ABPP SE-Rh probe fluorescence. inhibition, % at 1 µM. actives 30% (n = 130);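 active = inhibition of the enzyme GSTO1 above about 75%, limit read from the data; inactive = inhibition below that limit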
# * = called active by the depositor; / = no result given; + = active, no number. Hits are enriched below; roughly 1.8% of the tested compounds scored in any of these assays.
SMILES,ZTA counter,EBNA-1 inhibitor,Apaf1 inhib,procasp7 counter,proCasp3 act,GSTO1 counter,GSTO1 inh conf,others
O=C(NCc1ccccc1)NC(=O)c1ccccc1F,-11,-10,3,6,4,2,/,
Cc1nc(C)c(-c2csc(N)n2)s1,-5,-1,-7,-10,7,39*,9,
COc1cc2c(cc1OC)C(c1ccccc1)N(C(=O)CCl)CC2 (configuration not stated),5,8,-1,-5,-3,88*,96*,GSTO1 ABPP inh=75*
CN(C)c1cccc2c(S(=O)(=O)Nc3ccccn3)cccc12,-17,5,38,-2,2,45*,7,
O=C(CC(O)CCc1ccccc1)c1ccc(O)cc1 (configuration not stated),/,/,1,-2,8,/,/,
O=C(N/N=C/c1cccnc1)c1cc(O)c(O)c(O)c1,3,-12,2,-27,-28,50*,11,
CN(C)c1ccc(CC2C(=O)Nc3ccccc32)cc1 (configuration not stated),9,11,29,-12,7,48*,5,
Cc1cc(C(=O)NNC(=O)c2ccc(Cl)cc2)no1,-3,4,-6,11,-4,48*,7,
CC(=NCCCn1ccnc1)c1c(-c2ccccc2)[nH]n(-c2nc3ccccc3s2)c1=O,2,-17,22,12,0,57*,5,
Cc1ccc(S(=O)(=O)NCCC(=O)NNC(=O)COc2ccccc2Cl)cc1C,-3,/,13,2,5,/,/,
Brc1ccc(C2Nc3cccc4cccc(c34)N2)o1,0,12,10,-6,5,54*,8,
NC[C@H](Cc1ccccc1)NCCCCC1CCCCC1,-5,/,39,5,-4,/,/,
Cc1ccc(S(=O)(=O)N2CCCCC2)cc1NS(=O)(=O)c1cccc(C(=O)O)c1,10,-7,8,7,2,39*,32,
CCc1ccc(-c2nc(CS(=O)CC(=O)NCc3ccco3)c(C)o2)cc1 (configuration not stated),16,7,-9,-8,4,5,/,
CCOc1ccc(-n2c(C)cc(C(=O)CCl)c2C)cc1,8,-4,2,5,-2,94*,100*,
Cc1cc(C(=O)C(C)OC(=O)c2cnccn2)c(C)n1-c1ccccc1 (configuration not stated),-12,-2,17,12,3,11,/,
CC1=CC(=Nc2c(C)n(C)n(-c3ccccc3)c2=O)C=CC1=O,-9,-3,43*,-10,-10,74*,41*,
Cc1cccc(C2=NN(c3ccccc3)[C@@H](C(=O)N3CCOC3=O)[C@@H]2c2ccc(F)cc2)c1,/,/,13,-6,-1,/,/,
COC(=O)c1c([N+](=O)[O-])c(OC)c(OC)c(OC)c1[N+](=O)[O-],-18,-16,-7,3,-3,39*,54*,
c1ccc2c(c1)ccc1ccccc12,/,/,-6,6,0,/,/,
Oc1ccc(/C=N/N=C/c2ccc(O)c(O)c2)cc1O,8,3,-5,-9,-10,39*,18,
Cc1ccc(NC(=O)COC(=O)CCc2ccc(S(=O)(=O)N3CCOCC3)cc2)cc1F,0,-12,7,6,-8,40*,4,
Cn1c(SCC(=O)NCC2CCCO2)nnc1-c1ccco1 (configuration not stated),3,/,-5,4,7,/,/,
C#CCOCCOCCOCCNc1nc(N2CCN(C(=O)[C@H](CCCCN)n3cc(CN)nn3)CC2)nc(N2CCN(C(=O)[C@H](CCC(=O)O)n3cc([C@@H](N)CCCCN)nn3)CC2)n1,/,/,38,13,-3,/,/,
O=C(CNC(=O)c1cccnc1)N=Nc1c(O)[nH]c2c(Br)cc(Br)cc12,2,-13,5,1,9,85*,41*,
SMILES,ZTA counter,EBNA-1 inhibitor,Apaf1 inhib,procasp7 counter,proCasp3 act,GSTO1 counter,GSTO1 inh conf,others
Cc1cc(C)c(S(=O)(=O)Nc2cc(SCC(=O)O)c(O)c3ccccc23)cc1C,0,0,/,-8,-22,90*,5,
CC(/C=C1\SC(=O)N(CC(=O)Nc2cccc(O)c2)C1=O)=C\c1ccccc1,18,-1,17,7,10,-19,/,
O=C(CCl)Nc1cc(S(=O)(=O)N2CCCCCC2)ccc1Cl,-6,0,5,-4,4,96*,96*,
COC(=O)CCCC1=CC2=C(c3ccccc3)C(=O)C(C)(OC(=O)C3CCCC3)C(=O)C2=CN1C1CCCCC1 (configuration not stated),17,3,27,-1,0,38*,17,
Cc1c(C(=O)NCC2CCCO2)oc2ccc(Br)cc12 (configuration not stated),-5,4,11,6,-2,3,/,
Cc1ccc(S(=O)(=O)N2CCCCC2)cc1NC(=O)CSc1ncccn1,-4,/,1,-8,-7,/,/,
S=C1CCC(c2ccc(Cl)cc2)=NN1c1ccccc1,-1,5,11,6,2,11,/,
COc1ccc(CCNC(=O)COc2cccc(-n3cnnn3)c2)cc1,/,/,-9,/,/,/,/,
O=C(CCc1ccc(O)cc1)c1c(O)cc(O)cc1O,-3,-7,-7,-1,8,46*,19,
C=CCOc1ccc(/C=C2\SC(=S)N(NS(=O)(=O)c3ccc(C)cc3)C2=O)cc1,7,4,8,-2,2,-8,/,
CCN(CC)c1ccc(NC2=C(Cl)C(=O)c3ccccc3C2=O)cc1,2,6,/,-7,-15,83*,84*,
Cc1cc(=O)n(CCCc2ccccc2)[nH]1,-15,-7,12,-22,-7,42*,8,
COc1ccc2[nH]cc(C(=O)CCl)c2c1,-12,3,-6,-3,4,83*,100*,
Cc1ccc(S(=O)(=O)/N=C2/C=C(C3C(=O)CC(C)(C)CC3=O)C(=O)c3ccccc32)cc1,12,-7,28,-28,-11,61*,11,
Cc1ccc(C(=O)NCC(=O)OCc2cccc(Br)c2)cc1,-4,-1,-3,8,-2,0,/,
CSCC[C@H](NC(=O)OC(C)(C)C)C(=O)N1CCC(C(=O)NCC(=O)Nc2ccc(C)cc2)CC1,-1,-3,12,10,-4,6,/,
CC(C)=CCc1c(O)c(CC=C(C)C)c2c(c1O)-c1cc(O)c(O)cc1CC2,-2,-7,19,-25,-17,39*,-7,
